Assay results taken from ChEMBL document CHEMBL1132173, “Novel derivatives of 2-pyridinemethylamine as selective, potent, and orally active agonists at 5-HT1A receptors” (J Med Chem, 1999).

Legend:
[1] = system: Rattus norvegicus; test: Induction of lower lip retraction in rat 60 min after administration, effective peroral dose determined in vivo; format: functional; conditions: po, 1 h
Summary of the method: (§1)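 Observed in 10 min windows centred 15 and 60 min post-dose, 10 s each minute, scoring lower lip retraction present or absent (0–10).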

[2] = system: Rattus norvegicus; test: Effective intraperitoneal dose in vivo in rat after 15 mins to induce lower lip retraction; format: functional; conditions: ip, 0.25 h; summary of the method: as §1
[3] = target: T1, 5-hydroxytryptamine receptor 1A (Homo sapiens, UniProt P08908); test: In vitro effective concentration required to inhibit forskolin-stimulated cAMP levels in HA7 cells expressing human 5-HT1A receptor; format: functional, cell-based
T1 sequence (P08908 whole entry): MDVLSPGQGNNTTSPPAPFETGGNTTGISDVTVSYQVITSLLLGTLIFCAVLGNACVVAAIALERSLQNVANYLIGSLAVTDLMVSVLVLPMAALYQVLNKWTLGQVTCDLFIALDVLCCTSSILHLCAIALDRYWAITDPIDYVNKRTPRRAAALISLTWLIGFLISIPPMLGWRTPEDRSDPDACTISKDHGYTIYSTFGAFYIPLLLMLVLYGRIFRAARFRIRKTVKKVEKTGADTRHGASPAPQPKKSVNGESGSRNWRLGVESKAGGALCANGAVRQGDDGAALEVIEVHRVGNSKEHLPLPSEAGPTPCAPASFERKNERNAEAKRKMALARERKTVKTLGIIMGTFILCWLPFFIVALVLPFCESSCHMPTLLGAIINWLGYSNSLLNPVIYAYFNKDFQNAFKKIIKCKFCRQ
Summary of the method: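 HeLa HA7 cells stably expressing human 5-HT1A, at 80–90% confluency, antibiotic-free for 24 h. Preincubated 10 min at RT in DMEM/10 mM Hepes, then drug at 0.1 nM–100 µM with 100 µM forskolin and 100 µM IBMX for 10 min at RT. Stopped with 0.1 N HCl; cAMP by radioimmunoassay as % of forskolin control; pEC50.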

[4] = target: T2, 5-hydroxytryptamine receptor 1A (Rattus norvegicus, UniProt P19327); test: Binding affinity towards 5-hydroxytryptamine 1A receptor in rat cortex using [3H]8-OH-DPAT as a radioligand
T2 sequence (P19327 whole entry): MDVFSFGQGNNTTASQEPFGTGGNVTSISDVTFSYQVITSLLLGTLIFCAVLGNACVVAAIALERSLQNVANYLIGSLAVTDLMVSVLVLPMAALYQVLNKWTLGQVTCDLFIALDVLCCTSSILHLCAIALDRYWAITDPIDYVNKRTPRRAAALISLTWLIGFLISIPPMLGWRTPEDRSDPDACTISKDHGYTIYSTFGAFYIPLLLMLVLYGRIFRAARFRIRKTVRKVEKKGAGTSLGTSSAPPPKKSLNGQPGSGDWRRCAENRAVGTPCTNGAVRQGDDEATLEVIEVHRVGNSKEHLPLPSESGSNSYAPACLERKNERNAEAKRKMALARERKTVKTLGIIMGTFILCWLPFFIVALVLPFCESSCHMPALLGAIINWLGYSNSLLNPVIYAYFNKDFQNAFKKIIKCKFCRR
Summary of the method: (§2)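 Rat tissue membranes, competition against radioligand at 23 °C. Nonspecific binding: 5-HT for 5-HT1A (30 min), (+)-butaclamol for D2 (60 min), phentolamine for α1 (30 min). Tris HCl 50 mM pH 7.4 buffers. Filtration through glass-fibre filters, then scintillation counting. Run in triplicate; IC50 by nonlinear regression; Ki by Cheng–Prusoff; mean pKi of three determinations.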

[5] = target: D(2) dopamine receptor (Rattus norvegicus, UniProt P61169); test: Binding affinity towards Dopamine receptor D2 in rat striatum using YM-09151-2 as a radioligand; format: tissue-based; summary of the method: as §2
D(2) dopamine receptor, sequence (P61169 whole entry): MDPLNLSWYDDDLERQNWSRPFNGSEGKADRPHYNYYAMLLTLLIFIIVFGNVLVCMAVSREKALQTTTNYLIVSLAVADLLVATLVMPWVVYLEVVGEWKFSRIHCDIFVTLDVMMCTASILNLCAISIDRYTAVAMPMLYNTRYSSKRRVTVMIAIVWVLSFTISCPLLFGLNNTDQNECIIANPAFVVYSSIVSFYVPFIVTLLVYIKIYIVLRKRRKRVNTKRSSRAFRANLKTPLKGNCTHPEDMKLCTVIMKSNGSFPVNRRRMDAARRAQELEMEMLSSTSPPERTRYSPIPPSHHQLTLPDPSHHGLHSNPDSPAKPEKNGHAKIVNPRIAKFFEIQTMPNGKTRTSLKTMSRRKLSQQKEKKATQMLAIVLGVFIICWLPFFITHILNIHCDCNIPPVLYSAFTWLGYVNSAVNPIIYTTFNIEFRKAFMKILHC

[6] = target: T3, Adrenergic receptor alpha-1 (Rattus norvegicus, UniProt P15823+P23944+P43140); test: Binding affinity towards Alpha-1 adrenergic receptor using prazosin as a radioligand in rat cortex; summary of the method: as §2
T3 sequence (P15823 whole entry): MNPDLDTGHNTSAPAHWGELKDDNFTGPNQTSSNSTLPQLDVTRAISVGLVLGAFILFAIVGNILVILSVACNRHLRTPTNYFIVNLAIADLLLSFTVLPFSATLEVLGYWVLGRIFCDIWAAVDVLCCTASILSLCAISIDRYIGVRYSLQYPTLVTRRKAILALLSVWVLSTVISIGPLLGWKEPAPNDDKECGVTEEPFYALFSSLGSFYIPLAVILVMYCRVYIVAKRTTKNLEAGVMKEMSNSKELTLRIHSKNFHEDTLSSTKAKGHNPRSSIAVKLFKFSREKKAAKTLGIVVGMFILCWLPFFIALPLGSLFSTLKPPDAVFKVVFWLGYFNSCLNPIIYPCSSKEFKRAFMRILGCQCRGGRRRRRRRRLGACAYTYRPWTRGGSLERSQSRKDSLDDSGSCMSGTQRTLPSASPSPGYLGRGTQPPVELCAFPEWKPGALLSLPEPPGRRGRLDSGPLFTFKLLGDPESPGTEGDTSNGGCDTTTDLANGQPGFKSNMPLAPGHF
T3 sequence (P23944 whole entry): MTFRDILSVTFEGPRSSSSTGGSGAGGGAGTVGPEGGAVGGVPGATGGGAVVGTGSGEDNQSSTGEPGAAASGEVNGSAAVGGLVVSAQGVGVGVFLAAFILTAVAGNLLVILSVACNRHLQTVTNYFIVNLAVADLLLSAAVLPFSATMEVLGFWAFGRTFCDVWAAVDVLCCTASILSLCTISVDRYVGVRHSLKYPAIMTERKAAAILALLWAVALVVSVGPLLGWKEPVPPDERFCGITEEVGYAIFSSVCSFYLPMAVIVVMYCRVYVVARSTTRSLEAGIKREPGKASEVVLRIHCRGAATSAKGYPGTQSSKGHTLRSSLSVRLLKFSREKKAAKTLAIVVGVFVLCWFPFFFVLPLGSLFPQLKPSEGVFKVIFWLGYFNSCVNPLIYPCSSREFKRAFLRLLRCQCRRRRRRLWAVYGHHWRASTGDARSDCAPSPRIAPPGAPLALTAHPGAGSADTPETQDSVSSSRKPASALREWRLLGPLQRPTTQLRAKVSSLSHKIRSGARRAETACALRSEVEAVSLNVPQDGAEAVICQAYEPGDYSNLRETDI
T3 sequence (P43140 whole entry): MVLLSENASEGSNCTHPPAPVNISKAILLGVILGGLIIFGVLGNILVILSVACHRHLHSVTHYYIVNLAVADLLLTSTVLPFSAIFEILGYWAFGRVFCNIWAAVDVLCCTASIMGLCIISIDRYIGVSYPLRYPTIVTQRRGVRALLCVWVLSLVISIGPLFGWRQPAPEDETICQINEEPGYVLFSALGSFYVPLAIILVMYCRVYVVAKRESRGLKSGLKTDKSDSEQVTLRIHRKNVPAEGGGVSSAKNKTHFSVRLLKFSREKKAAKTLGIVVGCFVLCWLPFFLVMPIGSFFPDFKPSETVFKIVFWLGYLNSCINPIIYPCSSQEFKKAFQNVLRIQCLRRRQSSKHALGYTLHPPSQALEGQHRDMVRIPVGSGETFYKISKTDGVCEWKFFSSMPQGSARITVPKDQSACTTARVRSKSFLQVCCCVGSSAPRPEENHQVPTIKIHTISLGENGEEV

[7] = system: Rattus norvegicus; test: Effective intraperitoneal dose in vivo in rat after 60 mins to induce lower lip retraction; format: functional; conditions: ip, 1 h; summary of the method: as §1

| EC50 [3] [nM] | Ki [4] [nM] | Ki [5] [nM] | Log Ki [6] | SMILES | ED50 [1] [mg/kg] | ED50 [2] [mg/kg] | ED50 [7] [mg/kg] |
| --- | --- | --- | --- | --- | --- | --- | --- |
| 13.2 |  |  |  | CCNc1cccc(CNCC2(F)CCN(C(=O)c3ccc(F)c(Cl)c3)CC2)n1 | 0.32 | 0.11 |  |
| 30.9 |  |  |  | O=C(c1ccc(Cl)c(Cl)c1)N1CCC(CNCc2cccc(-n3cccn3)n2)CC1 |  |  |  |
| 33.1 | 0.562 |  |  | Cc1cc(CNCC2(F)CCN(C(=O)c3ccc(F)c(Cl)c3)CC2)nc(N(C)C)c1 | 0.89 | 0.32 |  |
| 2 |  |  |  | O=C(c1ccc(Cl)c(Cl)c1)N1CCC(CNCc2cccc(-c3cnco3)n2)CC1 |  |  |  |
| 162 | 6.92 |  |  | N#CC1(CNCc2cccc(-n3cccn3)n2)CCN(C(=O)c2ccc(Cl)c(Cl)c2)CC1 |  |  |  |
| 7.08 |  |  |  | O=C(c1ccc(Cl)c(Cl)c1)N1CCC(CNCc2cccc(N3CCC3)n2)CC1 |  |  |  |
| 14.8 | 0.447 |  |  | Cc1ccc(CNCC2(F)CCN(C(=O)c3ccc(F)c(Cl)c3)CC2)nc1-n1cccn1 | 1.3 | 0.32 |  |
| 5.25 |  |  |  | O=C(c1ccc(Cl)c(Cl)c1)N1CCC(CNCc2cccc(-c3ccco3)n2)CC1 |  |  |  |
| 2.75 | 2.19 |  |  | Cc1ccc(CNCC2(F)CCN(C(=O)c3ccc(F)c(Cl)c3)CC2)nc1-c1cc[nH]n1 | 0.89 | 0.32 |  |
| 5.75 |  |  |  | O=C(c1ccc(Cl)c(Cl)c1)N1CCC(CNCc2cccc(-c3cccs3)n2)CC1 |  |  |  |
| 10 | 0.0977 | 617 | -6.81 | CN(C)c1cccc(CNCC2(F)CCN(C(=O)c3cccc(Cl)c3)CC2)n1 | 0.32 | 0.08 | 0.11 |
|  | 15.1 |  |  | O=C(c1ccc(Cl)c(Cl)c1)N1CCC(CNCc2ncccc2F)CC1 |  |  |  |
| 20.4 |  |  |  | CN(C)c1cccc(CNCC2CCN(C(=O)c3ccc(Cl)c(Cl)c3)CC2)n1 |  |  |  |
| 269 | 6.03 |  |  | O=C(c1ccc(Cl)c(Cl)c1)N1CC=C(CNCc2cccc(-n3cccn3)n2)CC1 |  |  |  |
| 407 | 8.91 |  |  | CCc1ccc(CNCC2(F)CCN(C(=O)c3ccc(F)c(Cl)c3)CC2)nc1 | 1.8 | 1.3 |  |
|  | 35.5 |  |  | CC(C)c1ccc(CNCC2(F)CCN(C(=O)c3ccc(F)c(Cl)c3)CC2)nc1 |  |  |  |
| 6.61 |  |  | -6.92 | CNc1cccc(CNCC2(F)CCN(C(=O)c3ccc(Cl)c(Cl)c3)CC2)n1 | 0.32 | 0.11 | 0.23 |
| 12.3 | 0.49 |  |  | O=C(c1ccc(F)c(Cl)c1)N1CCC(F)(CNCc2cccc(-n3cccn3)n2)CC1 | 1.3 | 0.32 |  |
